Most compounds without a hit are left out; they make up all but 3.5% or so of the library.
MrgX1 agonist = activates human MrgX1 receptor signaling | Q96LB2 | MrgX1-HEK293 cells, Fluo-4 calcium fluorescence, agonist mode; hits give high values | B-score at 10 µM | 0.44% of 310,000 active | AID 588627;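 active = calcium response B-score plate-corrected fluorescence ratio at least 3 library SD, with starting fluorescence B-score inside 5 SD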
Target sequence (Q96LB2 whole entry, looked up): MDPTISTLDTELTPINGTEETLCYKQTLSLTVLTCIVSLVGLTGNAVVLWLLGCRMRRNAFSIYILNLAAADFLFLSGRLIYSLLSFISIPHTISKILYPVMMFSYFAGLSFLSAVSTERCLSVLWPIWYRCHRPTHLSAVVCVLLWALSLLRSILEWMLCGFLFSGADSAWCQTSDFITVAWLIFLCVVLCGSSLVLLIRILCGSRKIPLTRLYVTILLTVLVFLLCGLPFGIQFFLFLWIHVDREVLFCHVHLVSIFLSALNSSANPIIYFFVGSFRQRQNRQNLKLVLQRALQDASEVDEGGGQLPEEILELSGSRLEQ
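Test system: HEK293 cells stably expressing human MrgX1 receptor; amount: 15,000 cells per well; doses: compound delivered in addition one of three; times: overnight plating before 1 h dye loading; detection: Fluo-4 NW calcium-flux fluorescence, kinetic read; read-out basis: B-scored fluorescence response ratio; controls: positive and negative controls per plate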
MrgX1 PAM = allosterically activates human MrgX1 receptor signaling; Q96LB2; 0.63% of 310,000 active; AID 588675; MrgX1-HEK293, Fluo-4 calcium flux, FDSS; hits give high values; B-score at 10 µM;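 active = plate-corrected calcium response at least 3 library SD above typical, normal starting fluorescence, not activating the receptor alone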;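 note: compound read alongside a low EC10 to EC30 dose of BAM8-22 agonist; peak minus trough fluorescence over baseline measured at the second addition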
RGS4 block = inhibitors of human RGS4. HEK293 M3R/RGS4 inducible, Fluo-4 calcium flux; hits give high values; triggered by carbachol at its EC20. B-score at 10 µM. 0.45% of 310,000 active;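 active = B-score, a plate-corrected calcium signal, over three deviations above library mean, with baseline fluorescence within five deviations of library mean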;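 note: RGS4 expression induced by doxycycline in cells with stable M3 receptor; B-score is computed from the integrated fluorescence ratio over baseline after carbachol; higher B-score means a larger calcium signal and so more RGS4 inhibition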
Target sequence (P49798 whole entry, looked up): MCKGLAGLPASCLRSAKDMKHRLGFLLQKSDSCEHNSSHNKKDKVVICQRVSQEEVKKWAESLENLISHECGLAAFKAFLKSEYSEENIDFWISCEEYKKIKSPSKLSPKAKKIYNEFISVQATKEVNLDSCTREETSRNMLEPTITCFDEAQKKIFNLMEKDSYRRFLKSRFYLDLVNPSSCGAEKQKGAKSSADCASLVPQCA
RGS4 pot = potentiators or activators of RGS4; HEK293 M3R/inducible RGS4, carbachol calcium flux Fluo4; hits give low values; B-score at 10 µM; 0.92% of 310,000 active; AID 463111;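 active = B-score of the integrated calcium signal more than 4 SD below the library mean, with starting fluorescence not abnormally high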;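 note: negative B-score means reduced calcium response which marks RGS4 activation or potentiation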
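Assay system: HEK293 FlpIn-TREx cells, stable M3R, doxycycline-inducible RGS4 / Probe or stimulus: carbachol, ECmax concentration / Times: overnight RGS4 induction, 30 min dye load 37 °C, 20 min compound RT / Signal: kinetic calcium fluorescence imaging with Fluo4-AM dye, 2 µM / Measure: Agonist-evoked peak-minus-minimum fluorescence over baseline, integrated ratio, B score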
MrgX1 antagonist = blocks BAM8-22 activation of human MrgX1 receptor; Q96LB2; MRGX1-HEK293 calcium flux, Fluo-4, BAM8-22 antagonism; hits give low values; B-score at 10 µM; 1.3% of 310,000 active; AID 588676;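 active = calcium-response B-score plate-corrected more than 3 library SD below zero, starting fluorescence within 5 deviations, no agonist response on first addition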;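 note: peak minus trough fluorescence over baseline after final BAM8-22 challenge near maximal dose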
MrgX1 antag conf = reconfirmed antagonist of human MrgX1 receptor signaling | shares compounds with MrgX1 antagonist | MrgX1-HEK293, BAM8-22 calcium flux, Fluo-4; hits give low values | remaining BAM8-22 calcium response % of control (hits give low values), % at 10 µM | 19% of 2,300 active;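 active = remaining agonist calcium response no higher than 100% minus 3 SD of agonist-only control wells, with starting fluorescence near control levels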;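 note: agonist BAM8-22 given at a near maximal EC90 to ECmax level; peak minus minimum fluorescence divided by baseline after agonist addition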
HEK293 Ca flux = activity in parental HEK293 cells lacking MrgX1; shares compounds with MrgX1 antagonist; 2% of 4,000 active; fluorescence ratio F(max-min)/F0 at 10 µM; Fluo-4 calcium fluorescence, FDSS;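 active = duplicate-averaged calcium fluorescence ratio at least three times the standard deviation of buffer wells, a nonspecific response in parental cells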
HEK293 Ca counter = activity in parental HEK293 cells without MrgX1; shares compounds with MrgX1 antagonist; parental HEK293 calcium flux, Fluo-4 fluorescence ratio; hits give high values; fluorescence ratio F(max-min)/F0 at 10 µM; 0.4% of 4,000 active;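 active = calcium fluorescence ratio, averaged over duplicates, at least 3 SD of the buffer-well ratio, meaning a nonspecific response in receptor-free cells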;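 note: untransfected parental HEK293 lacking MrgX1 used as counterscreen for MrgX1 allosteric activators; fluorescence change taken during the second addition on a kinetic imager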
HEK293 Ca cntr2 = counter-screen for MrgX1 activators: effect in parental HEK293 cells; 8.7% of 4,000 active; Fluo-4 calcium fluorescence (FDSS); hits give high values; fluorescence ratio F(max-min)/F0 at 10 µM; shares compounds with MrgX1 antagonist; AID 624115;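 active = calcium fluorescence ratio at least three times the spread of buffer wells, meaning a non-specific response in parental cells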
* hit, by the source's call; i = inactive; . = not tested or not shown.

SMILES	MrgX1 agonist	MrgX1 PAM	RGS4 block	RGS4 pot	MrgX1 antagonist	MrgX1 antag conf	HEK293 Ca flux	HEK293 Ca counter	HEK293 Ca cntr2
O=C(NC1CCS(=O)(=O)C1)C12CC3CC(CC(C3)C1)C2 (stereo not given)	i	i	i	i	-9.4*	i	i	i	i
O=C(Nc1ccc(Cl)cc1)N(Cc1cccnc1)Cc1ccco1	i	i	i	i	-5.7*	i	i	i	i
CCN(CC)c1ccc(/C=C/C(=O)c2cccnc2)cc1	i	i	i	i	i	.	.	.	.
COCCNC(=O)C1CC2Cn3c(nc4cc(Cl)c(Cl)cc43)C2N1C (stereo not given)	i	i	i	i	-5.5*	i	i	i	i
C=CCN1C(=O)c2ccc(C(=O)N3CCN(S(=O)(=O)c4cccc(Cl)c4)CC3)cc2C1=O	i	i	i	i	i	.	.	.	.
COc1cc(OC)c(/C=N/n2c(C)nnc2C)c(OC)c1	i	i	i	i	-4.8*	i	i	i	i
CN1CCN(C(=O)c2ccccc2Nc2ccc(SC(F)F)cc2)CC1	i	i	i	i	i	.	.	.	.
NS(=O)(=O)c1ccc(CCNC(=S)NC2CCCCC2)cc1	i	i	i	i	i	.	.	.	.
CC1CN(c2ccccc2)c2nc3c(c(=O)[nH]c(=O)n3C)n2C1 (stereo not given)	i	i	i	i	-6.7*	i	i	i	i
COc1ccc(/C(C)=N/NC(=O)c2cccc(S(=O)(=O)N3CCCC3)c2)c(O)c1	i	i	i	i	i	.	.	.	.
O=C(NCc1ccc(Cl)cc1)C1CCN(S(=O)(=O)c2cc([N+](=O)[O-])ccc2Cl)CC1	i	i	i	i	i	.	.	.	.
Cc1ccc(NC(=O)c2ccc(C(C)(C)C)cc2)cc1[N+](=O)[O-]	i	i	i	i	i	.	.	.	.
CCc1noc(C)c1C(=O)NNC(=O)c1ccccc1F	i	i	i	i	i	.	.	.	.
COc1ccc2c(c1)CC/C2=N\NC(=O)c1ccccc1	i	i	i	i	-18*	i	i	i	i
C=CCOc1ccc(C2C(C(=O)c3ccco3)=C(O)C(=O)N2c2nnc(C)s2)cc1 (stereo not given)	i	i	i	i	-5*	i	i	i	i
S=C(Nc1ccc(Cl)cc1)Nc1cccc2cnccc12	i	i	i	i	-5.2*	i	i	i	i
Cc1cccc(OCCCC(=O)NC2CCCCC2)c1	i	i	i	i	-6.7*	i	i	i	i
O=C(CCN1C(=O)c2ccccc2S1(=O)=O)Nc1cccc(F)c1	i	i	i	i	i	.	.	.	.
Cc1cccnc1CCNC(=O)c1ccc(OC2CCN(Cc3ccccn3)CC2)cc1	i	i	i	i	-10*	i	i	i	i
CC(OC(=O)c1ccc(Cl)nc1)C(=O)N1CCc2ccccc21 (stereo not given)	i	i	i	i	i	.	.	.	.
Oc1ccc(C=Nc2ccc(N3CCOCC3)cc2)c(O)c1	i	i	i	i	i	.	.	.	.
COC1OC(COC(=O)c2ccccc2)C(OC(=O)c2ccccc2)C1OC(=O)c1ccccc1 (stereo not given)	i	i	i	i	-5.5*	i	i	i	i
O=C(O)c1ccc(CNCc2ccc(Cl)cc2Cl)cc1	i	i	i	i	-5*	i	i	i	i
O=C(c1ccc(N2CCN(C(=O)c3cccc(F)c3)CC2)cc1)c1cccc(F)c1	i	i	i	i	-4.6*	i	i	i	i
Cc1cccc(NC(=O)CC(=O)Nc2cccc(C)c2)c1	i	i	i	i	i	.	.	.	.
SMILES	MrgX1 agonist	MrgX1 PAM	RGS4 block	RGS4 pot	MrgX1 antagonist	MrgX1 antag conf	HEK293 Ca flux	HEK293 Ca counter	HEK293 Ca cntr2
C#CCOn1c(-n2nc(C)cc2C)nc2ccccc2c1=O	i	i	i	i	i	.	.	.	.
COc1ccc(S(=O)(=O)NCC(=O)N(Cc2ccco2)C(C(=O)NC(C)(C)C)C(C)C)cc1 (stereo not given)	i	i	i	i	i	.	.	.	.
CC1CCN(C(=O)c2[nH]cnc2C(=O)N[C@@H](Cc2ccccc2)C(=O)OC(C)(C)C)CC1	i	i	i	i	-7*	i	i	i	i
Cc1cc(C)cc(NC(=O)COC(=O)CCCNC(=O)c2ccc(Cl)cc2)c1	i	i	i	i	-9.7*	77%*	i	i	i
Cc1nc2ccc(NC(=O)Cc3ccc(Br)cc3)cc2s1	i	i	i	i	i	.	.	.	.
Cc1ccc2nc(Cl)c(/C=N/Nc3ccc(C(=O)O)cc3)cc2c1	i	i	i	i	i	.	.	.	.
O=C1c2cnccc2CN1Cc1ccccc1	i	i	i	i	-5.3*	i	i	i	i
Cc1csc(NC(=O)c2ccc(Cn3nc(C)c(Br)c3C)o2)n1	i	i	i	i	-4.8*	74%*	i	i	i
CC(C)(C)c1ccc(Oc2ccc(NC(=O)C3CC=CCC3C(=O)O)cc2)cc1 (stereo not given)	i	i	i	i	-9*	i	i	i	i
O=c1cc(Cc2ccccc2)[nH]c(=S)[nH]1	i	i	i	i	-5*	i	i	i	i
CCC(=O)N1CCCc2cc(S(=O)(=O)CCC(=O)Nc3ccccc3C)ccc21	i	i	i	i	i	.	.	.	.
CC(=O)NCCc1c[nH]c2ccc(O)cc12	i	i	i	i	-5.1*	i	i	i	i
